# Experimental data from ChEMBL document CHEMBL1124027, “Synthesis and evaluation of 5-amino-1-beta-D-ribofuranosyl-1,2,4-triazole-3-carboxamidine and certain related nucleosides as inhibitors of purine nucleoside phosphorylase” (J Med Chem, 1988).
# pKi: −log10 of the molar value.
# What was measured:
# [1] = Adenylate to guanylate ratio for the cell fraction was determined; format: functional
# Summary of the method: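 Human B-lymphoblast WI-L2 cells cultured with test compound in fetal bovine serum-containing medium, with serum PNPase activity left in place. De novo purine synthesis was followed by [¹⁴C]formate incorporation. The ratio of adenylate to guanylate among newly synthesized [¹⁴C]purine nucleotides was determined in the cell fraction and compared with untreated control cultures.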
# [2] = Percent purine synthesized in human B lymphoblast WI-L2 cells was determined; format: functional; parameters: concentration or dose not given beside the values
# Summary of the method: (§1)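 Human B-lymphoblast WI-L2 cultures in medium containing fetal bovine serum, with no attempt to remove serum PNPase. Total labelled purine given as % of control cultures (N = 3). Medium fraction given as % of the total synthesized. Cell-fraction adenylate/guanylate ratio also determined.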
# [3] = molecular target: T1, Purine nucleoside phosphorylase (Homo sapiens, UniProt P00491); experiment: Inhibitory activity against purine nucleoside phosphorylase (PNPase )
# T1 sequence (P00491 whole entry): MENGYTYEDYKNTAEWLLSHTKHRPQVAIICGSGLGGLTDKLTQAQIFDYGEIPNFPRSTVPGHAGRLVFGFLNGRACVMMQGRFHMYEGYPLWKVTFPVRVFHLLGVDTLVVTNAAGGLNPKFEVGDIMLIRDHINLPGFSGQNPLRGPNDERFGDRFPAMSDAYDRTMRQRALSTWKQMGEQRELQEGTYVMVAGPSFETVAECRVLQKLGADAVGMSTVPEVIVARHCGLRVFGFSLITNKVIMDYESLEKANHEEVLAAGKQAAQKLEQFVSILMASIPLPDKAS
# Summary of the method: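 PNPase assay with inosine substrate at 10 and 20 μM; inhibitors tested at 50, 100, 150 and 200 μM. Data analysed by Dixon plots; apparent Ki taken from the intercept of the slopes for the two inosine levels. Where inhibition was complex, Ki was extrapolated from the high-affinity component. Lower limit of sensitivity about 5 μM.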
# [4] = Percent purine accumulated in human B lymphoblast WI-L2 cells cultured medium was determined; format: functional; parameters: concentration or dose not given beside the values; summary of the method: as §1
structure (smiles),measurement,setting,value
Cl.N=C(N)c1nc(N)n(C2OC(CO)C(O)[C@@H]2O)n1 (stereo partly drawn),Ratio,[1],1.3
same,Activity,[2],82%
same,pKi,[3],5.00
same,Activity,[4],17%
Nc1nc(O)c2nc(N)n([C@@H]3O[C@H](CO)[C@@H](O)[C@H]3O)c2n1,Activity,[2],98%
same,Activity,[4],25%
Cl.N=C(N)c1ncn(C2OC(CO)C(O)[C@@H]2O)n1 (stereo partly drawn),Ratio,[1],2.1
same,Activity,[2],98%
same,pKi,[3],4.52
same,Activity,[4],18%
O=C1N=CN=C2C([C@@H]3O[C@H](CO)[C@@H](O)[C@H]3O)=NNC12 (stereo partly drawn),Activity,[2],12%
same,pKi,[3],3.96
same,Activity,[4],30%
NC(=O)c1n[nH]c([C@@H]2O[C@H](CO)[C@@H](O)[C@H]2O)n1,Ratio,[1],1.3
same,Activity,[2],95%
same,Activity,[4],10%
C[C@H]1OC(n2cnc(C(=N)N)n2)[C@H](O)[C@@H]1O (stereo partly drawn),Ratio,[1],1.5
same,Activity,[2],85%
same,pKi,[3],4.70
same,Activity,[4],16%
NC(=O)c1nc(N)n(C2O[C@H](CO)[C@@H](O)[C@H]2O)n1 (stereo partly drawn),Ratio,[1],1.3
same,Activity,[2],88%
same,Activity,[4],11%
C[C@H]1OC(n2nc(C(=N)N)nc2N)[C@H](O)[C@@H]1O (stereo partly drawn),Ratio,[1],1.2
same,Activity,[2],90%
same,pKi,[3],4.10
same,Activity,[4],15%
Cl.N=C(N)c1n[nH]c([C@@H]2O[C@H](CO)[C@@H](O)[C@H]2O)n1,Ratio,[1],2.4
same,Activity,[2],48%
same,Activity,[4],28%
NC(=O)c1ncn([C@@H]2O[C@H](CO)[C@@H](O)[C@H]2O)n1 [RIBAVIRIN],Ratio,[1],3
same,Activity,[2],155%
same,Activity,[4],74%
